This is an account of results in ChEMBL document CHEMBL4177769, “Highly Selective and Potent Ectonucleotide Pyrophosphatase-1 (NPP1) Inhibitors Based on Uridine 5'-Pα,α-Dithiophosphate Analogues” (J Med Chem, 2018).

For data set [1], the target named is T1, Ectonucleoside triphosphate diphosphohydrolase 8 (Homo sapiens) (UniProt Q5MY95).
T1 sequence (whole entry): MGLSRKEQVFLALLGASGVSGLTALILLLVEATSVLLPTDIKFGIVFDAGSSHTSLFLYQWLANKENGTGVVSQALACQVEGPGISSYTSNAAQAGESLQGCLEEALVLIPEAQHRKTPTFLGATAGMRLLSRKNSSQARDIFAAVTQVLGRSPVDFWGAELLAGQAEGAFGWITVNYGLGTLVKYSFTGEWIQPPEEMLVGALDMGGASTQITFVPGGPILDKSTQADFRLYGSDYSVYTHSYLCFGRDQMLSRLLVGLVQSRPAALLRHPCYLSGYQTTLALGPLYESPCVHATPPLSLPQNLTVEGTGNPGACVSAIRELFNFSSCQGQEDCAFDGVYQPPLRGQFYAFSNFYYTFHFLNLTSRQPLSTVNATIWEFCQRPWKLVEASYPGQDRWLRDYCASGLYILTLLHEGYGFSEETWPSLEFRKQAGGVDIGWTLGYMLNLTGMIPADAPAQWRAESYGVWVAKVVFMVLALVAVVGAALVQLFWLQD
Put plainly: Inhibition of human NTPDase8 at 100 uM using ATP as substrate preincubated for 3 mins followed by substrate addition measured after 10 mins by malachite green reagent-based assay. In short, it runs like this:
(§1)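 Compound at 100 μM, 3 min preincubation, 100 μM ATP, 10 min. Stopped with malachite green; Pi read at 630 nm. Blank with enzyme added after stop subtracted. Activity with ATP alone taken as 100%.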

Data set [2] can be described thus: Drug metabolism at 2 mM at acidic pH after 5 days by 31P NMR method. Type of data set: physicochemical. The note with it: read-out: Drug metabolism.
A short description of data set [3]: Drug metabolism at 2 mM at basic pH after 5 days by 31P NMR method. Type of data set: physicochemical. The note with it: read-out: Drug metabolism.
Data set [4] addresses P2Y purinoceptor 6 (Homo sapiens) (UniProt Q15077). Put plainly: Agonist activity at recombinant human P2RY6 expressed in AD293 cells assessed as increase in intracellular calcium levels by Fluo-4/AM dye-based spectrofluorometer. The class given is functional, cell-based. A digest of the protocol: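 Human P2Y2, P2Y4 or P2Y6 receptor stably expressed in AD293 cells. Compound at 100 μM. Agonism read as change in intracellular calcium (Δ[Ca2+]i), with UDP or UTP as control.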

The nature of data set [5]: Stability of the compound assessed as air oxidation at room temperature at 1.8 mM after 3 weeks by 31P NMR method. Type of data set: physicochemical. The note with it: 504 h, 1800 µM.
In data set [6] the target is T2, Ectonucleoside triphosphate diphosphohydrolase 1 (Homo sapiens) (UniProt P49961).
T2 sequence (whole entry): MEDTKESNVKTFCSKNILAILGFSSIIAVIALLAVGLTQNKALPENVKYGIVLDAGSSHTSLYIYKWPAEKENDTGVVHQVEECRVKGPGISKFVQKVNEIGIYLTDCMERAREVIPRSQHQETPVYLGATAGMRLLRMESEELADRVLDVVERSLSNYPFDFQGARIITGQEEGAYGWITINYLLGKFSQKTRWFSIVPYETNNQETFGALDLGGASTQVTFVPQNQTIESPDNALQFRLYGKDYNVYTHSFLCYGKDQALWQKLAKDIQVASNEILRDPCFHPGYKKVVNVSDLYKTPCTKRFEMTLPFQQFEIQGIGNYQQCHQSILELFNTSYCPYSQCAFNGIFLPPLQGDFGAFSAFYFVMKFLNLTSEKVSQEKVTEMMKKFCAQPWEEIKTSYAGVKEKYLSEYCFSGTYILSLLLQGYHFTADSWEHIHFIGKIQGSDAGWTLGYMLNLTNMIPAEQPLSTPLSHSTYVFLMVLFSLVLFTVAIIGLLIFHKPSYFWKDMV
The data set can be described thus: Inhibition of human NTPDase1 at 100 uM using ATP as substrate preincubated for 3 mins followed by substrate addition measured after 10 mins by malachite green reagent-based assay. In short, it runs like this: as §1

For data set [7], the target named is T3, Ectonucleotide pyrophosphatase/phosphodiesterase family member 3 (Homo sapiens) (UniProt O14638).
T3 sequence (whole entry): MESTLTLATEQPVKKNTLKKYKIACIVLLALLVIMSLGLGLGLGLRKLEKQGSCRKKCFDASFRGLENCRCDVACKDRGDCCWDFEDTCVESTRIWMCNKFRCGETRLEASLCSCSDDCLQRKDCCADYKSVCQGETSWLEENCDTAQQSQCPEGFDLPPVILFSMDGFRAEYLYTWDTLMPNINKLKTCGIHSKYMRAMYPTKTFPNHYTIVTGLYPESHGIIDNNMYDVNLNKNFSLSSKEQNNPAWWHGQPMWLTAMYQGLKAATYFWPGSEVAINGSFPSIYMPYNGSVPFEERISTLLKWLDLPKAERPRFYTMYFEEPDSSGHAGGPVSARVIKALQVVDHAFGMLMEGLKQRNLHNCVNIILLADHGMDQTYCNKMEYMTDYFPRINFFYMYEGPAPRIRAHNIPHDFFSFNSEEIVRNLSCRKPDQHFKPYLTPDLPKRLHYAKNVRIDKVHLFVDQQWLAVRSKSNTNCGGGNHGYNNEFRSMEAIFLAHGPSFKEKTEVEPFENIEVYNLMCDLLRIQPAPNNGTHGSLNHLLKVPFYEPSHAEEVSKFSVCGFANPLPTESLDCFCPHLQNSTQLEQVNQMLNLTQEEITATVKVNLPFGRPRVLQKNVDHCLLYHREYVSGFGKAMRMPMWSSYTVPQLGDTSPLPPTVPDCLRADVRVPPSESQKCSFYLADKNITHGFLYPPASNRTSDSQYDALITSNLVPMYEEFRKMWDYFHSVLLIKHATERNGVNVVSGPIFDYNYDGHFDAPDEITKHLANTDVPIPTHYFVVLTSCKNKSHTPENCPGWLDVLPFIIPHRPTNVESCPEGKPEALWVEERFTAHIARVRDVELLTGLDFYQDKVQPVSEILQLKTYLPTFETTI
Put plainly: Inhibition of human NPP3 at 100 uM using pNP-TMP as substrate preincubated for 3 mins followed by substrate addition measured after 15 mins. In short, it runs like this:
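Human NPP1 (4−5 μg) or NPP3 (12−14 μg) cell lysate in mM 1 CaCl2, 140 NaCl, 5 KCl, 50 Tris pH 8.5, 37 °C. Compound at 100 μM, 3 min preincubation, 100 μM pNP-TMP substrate. p-Nitrophenol read at 405 nm after 15 min. Blank with enzyme added at end subtracted. Activity without compound taken as 100%. At least two independent experiments in triplicate.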

The source made the active and inactive calls. The calls are words filed in the database; no cut-off is given here.

Sequence of P2Y purinoceptor 6 (Homo sapiens) (Q15077 whole entry): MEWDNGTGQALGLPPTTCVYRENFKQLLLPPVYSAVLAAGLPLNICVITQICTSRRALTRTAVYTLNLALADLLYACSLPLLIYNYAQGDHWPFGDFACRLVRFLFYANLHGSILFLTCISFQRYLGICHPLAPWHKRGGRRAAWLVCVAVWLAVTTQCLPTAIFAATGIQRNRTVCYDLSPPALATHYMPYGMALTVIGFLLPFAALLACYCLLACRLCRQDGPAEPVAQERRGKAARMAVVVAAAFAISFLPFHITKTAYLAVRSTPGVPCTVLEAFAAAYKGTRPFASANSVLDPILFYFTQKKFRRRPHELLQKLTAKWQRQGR

Consider `O=c1ccn([C@@H]2O[C@H](COP(=S)(S)OP(=O)(O)OP(=O)(O)O)[C@@H](O)[C@H]2O)c(=O)[nH]1` (some centres not stated), for which the inhibition result in data set [1] and in data set [6] was “inactive” in each case. Moreover, the degraded at 120 h, 2000 µM was 11% in data set [2] and 13% in data set [3]. Moreover, in data set [4], the outcome was Active. For the same compound, in data set [5], the Stability result is recorded as “Stable”.

As for `O=c1ccn([C@@H]2O[C@H](COP(=S)(S)OP(=O)(O)O)[C@@H](O)[C@H]2O)c(=O)[nH]1` (some centres not stated), the inhibition in data set [7] was found to be 21%; in data set [1] it was 15%; in data set [6], 15%. In addition, in data set [4], the result was Active.

On to `O=c1ccn([C@@H]2O[C@H](COP(=S)(S)OP(=O)(O)CP(=O)(O)O)[C@@H](O)[C@H]2O)c(=O)[nH]1` (some centres not stated), for which the results for the inhibition in data set [7], in data set [1] and in data set [6] were 21%, 15% and 15%, respectively. The degraded at 120 h, 2000 µM in data set [2] is 2%; in data set [3], 8%. In addition, in data set [4], the result was Active. In addition, the Stability entry in data set [5] is reported as “Stable”.
